What was measured:
HeLa [1] = assay: Cytotoxicity against human HeLa cells assessed as cell viability at 10 uM measured after 48 hrs by WST-1 assay relative to control; format: functional; conditions: read-out: Activity
Summary of the method: (§1)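 Ten-line human panel (9 cancer, 1 non-cancerous). Cells were seeded at a pre-established optimal density (500–30 × 10³ per well) and settled overnight. Compounds came from 10 mM DMSO stocks and were tested at two concentrations. WST-1 readout followed the manufacturer's protocol at the end of cultivation. Viability is expressed as % of untreated control cells, mean of three independent experiments.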

Mus musculus [2] = assay: Radioprotective activity in C57Bl/6 mouse assessed as body weight gain at 100 mg/kg, ip administered 5 min prior to gamma-irradation at 8.5 Gy measured after 30 days relative to control; format: functional
MCF7 [3] = assay: Cytotoxicity against human MCF7 cells assessed as cell viability at 10 uM measured after 48 hrs by WST-1 assay relative to control; format: functional; conditions: read-out: Activity; summary of the method: as §1
A2780 [4] = assay: Cytotoxicity against human A2780 cells assessed as cell viability at 100 uM measured after 48 hrs by WST-1 assay relative to control; format: functional; conditions: read-out: Activity; summary of the method: as §1
[5] = Cytotoxicity against human MRC5 cells assessed as cell viability at 100 uM measured after 48 hrs by WST-1 assay relative to control; format: cell-based; conditions: read-out: Activity; summary of the method: as §1
A549 [6] = assay: Cytotoxicity against human A549 cells assessed as maximum tolerated concentration incubated for 24 hrs by MTT assay; format: functional
Summary of the method: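 A-549 cells in DMEM with 10% FBS and 1% penicillin-streptomycin, left to attach overnight. Compounds made up in PBS, serially diluted in DMEM, incubated 24 h, then viability read by MTT reduction against untreated controls on each plate. MTC taken as the highest concentration showing no significant difference from non-treated control (t-test).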

A549 [7] = assay: Cytotoxicity against human A549 cells assessed as cell viability at 100 uM measured after 48 hrs by WST-1 assay relative to control; format: functional; conditions: read-out: Activity; summary of the method: as §1
[8] = Toxicity in C57Bl/6 mouse assessed as change in body weight at 100 mg/kg, ip measured after 30 days (reference value: 103 +/- 12 %); format: organism-based; conditions: in vivo, 720 h, time 30 day
SAOS-2 [9] = assay: Cytotoxicity against human SAOS-2 cells assessed as cell viability at 100 uM measured after 48 hrs by WST-1 assay relative to control; format: functional; conditions: read-out: Activity; summary of the method: as §1
SAOS-2 [10] = assay: Cytotoxicity against human SAOS-2 cells assessed as cell viability at 10 uM measured after 48 hrs by WST-1 assay relative to control; format: functional; conditions: read-out: Activity; summary of the method: as §1
[11] = Cytotoxicity against human MRC5 cells assessed as cell viability at 10 uM measured after 48 hrs by WST-1 assay relative to control; format: cell-based; conditions: read-out: Activity; summary of the method: as §1
[12] = Immuno-toxicity in C57Bl/6 mouse assessed as decrease in absolute number of lymphocytes at 100 mg/kg, ip measured after 12 days post-treatment by flow cytometry; format: organism-based; conditions: in vivo, 288 h, time 12 day
MOLT-4 [13] = assay: Radioprotective activity against gamma irradiation-induced apoptosis in human MOLT-4 cells assessed as viable cells at 100 uM pretreated with compound for 1 hr followed by gamma irradiation and measured after 24 hrs by annexinV/propidium iodide staining based flow cytometry (reference value: 40 %); format: functional; conditions: MOLT-4, light or radiation study, time 25 hrs, read-out: Activity
Jurkat [14] = assay: Cytotoxicity against human Jurkat cells assessed as cell viability at 100 uM measured after 48 hrs by WST-1 assay relative to control; format: functional; conditions: read-out: Activity; summary of the method: as §1
PANC-1 [15] = assay: Cytotoxicity against human PANC-1 cells assessed as cell viability at 100 uM measured after 48 hrs by WST-1 assay relative to control; format: functional; conditions: read-out: Activity; summary of the method: as §1
MOLT-4 [16] = assay: Cytotoxicity against human MOLT-4 cells assessed as cell viability at 100 uM measured after 48 hrs by WST-1 assay relative to control; format: functional; conditions: read-out: Activity; summary of the method: as §1
MCF7 [17] = assay: Cytotoxicity against human MCF7 cells assessed as cell viability at 100 uM measured after 48 hrs by WST-1 assay relative to control; format: functional; conditions: read-out: Activity; summary of the method: as §1
Jurkat [18] = assay: Cytotoxicity against human Jurkat cells assessed as cell viability at 10 uM measured after 48 hrs by WST-1 assay relative to control; format: functional; conditions: read-out: Activity; summary of the method: as §1
Mus musculus [19] = assay: Radioprotective activity in C57Bl/6 mouse assessed as average body weight at 100 mg/kg, ip administered 5 min prior to gamma-irradation at 8.5 Gy and measured immediately (reference value: 25.4 +/- 2.6 g); format: functional
Mus musculus [20] = assay: Radioprotective activity in C57Bl/6 mouse assessed as average body weight at 100 mg/kg, ip administered 5 min prior to gamma-irradation at 8.5 Gy and measured after 30 days; format: functional
Mus musculus [21] = assay: Radioprotective activity in C57Bl/6 mouse assessed as median survival time at 100 mg/kg, ip administered 5 min prior to gamma-irradation at 8.5 Gy and measured after 30 days (reference value: 12 days); format: functional
[22] = Toxicity in C57Bl/6 mouse assessed as adverse effects at 100 mg/kg, ip measured after 30 days; format: organism-based; conditions: in vivo, 720 h, time 30 day
Summary of the method: (§2)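 Safety in C57Bl/6 mice (27 ± 3 g) given a single 100 mg/kg i.p. injection without irradiation. Deaths, adverse effects and body weight followed over 30 days against an untreated control group. Weight reported as change from day 0.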

A549 [23] = assay: Cytotoxicity against human A549 cells assessed as cell viability at 10 uM measured after 48 hrs by WST-1 assay relative to control; format: functional; conditions: read-out: Activity; summary of the method: as §1
[24] = Toxicity in C57Bl/6 mouse assessed as mouth death at 100 mg/kg, ip measured after 30 days; format: organism-based; conditions: in vivo, 720 h, time 30 day; summary of the method: as §2
PANC-1 [25] = assay: Cytotoxicity against human PANC-1 cells assessed as cell viability at 10 uM measured after 48 hrs by WST-1 assay relative to control; format: functional; conditions: read-out: Activity; summary of the method: as §1
[26] = Toxicity in C57Bl/6 mouse assessed as average body weight at 100 mg/kg, ip and measured immediately (reference value: 26.3 +/- 2.4 g); format: organism-based; conditions: in vivo
MOLT-4 [27] = assay: Cytotoxicity against human MOLT-4 cells assessed as cell viability at 10 uM measured after 48 hrs by WST-1 assay relative to control; format: functional; conditions: read-out: Activity; summary of the method: as §1
A2780 [28] = assay: Cytotoxicity against human A2780 cells assessed as cell viability at 10 uM measured after 48 hrs by WST-1 assay relative to control; format: functional; conditions: read-out: Activity; summary of the method: as §1
HeLa [29] = assay: Cytotoxicity against human HeLa cells assessed as cell viability at 100 uM measured after 48 hrs by WST-1 assay relative to control; format: functional; conditions: read-out: Activity; summary of the method: as §1
[30] = Toxicity in C57Bl/6 mouse assessed as average body weight at 100 mg/kg, ip measured after 30 days (reference value: 27 +/ 3.2 g); format: organism-based; conditions: in vivo, 720 h, time 30 day
HT-29 [31] = assay: Cytotoxicity against human HT-29 cells assessed as cell viability at 10 uM measured after 48 hrs by WST-1 assay relative to control; format: functional; conditions: read-out: Activity; summary of the method: as §1
HT-29 [32] = assay: Cytotoxicity against human HT-29 cells assessed as cell viability at 100 uM measured after 48 hrs by WST-1 assay relative to control; format: functional; conditions: read-out: Activity; summary of the method: as §1
A549 [33] = assay: Cytotoxicity against human A549 cells assessed as reduction in cell viability incubated for 24 hrs by MTT assay; format: functional, cell-based; conditions: A549, 24 h
Summary of the method: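 A-549 cells in DMEM with 10% FBS and 1% penicillin-streptomycin were attached overnight. Compounds were prepared in PBS and serially diluted in DMEM, then incubated 24 h. Viability was read by colorimetric MTT reduction against an untreated control on each plate (100%). IC50 came from four-parameter nonlinear regression of the log concentration-response curve, mean ± SEM. MTC is the highest concentration not differing from control (t-test).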

[34] = Immuno-toxicity in C57Bl/6 mouse assessed as decrease in absolute number of lymphocytes at 100 mg/kg, ip measured after 7 to 12 days post-treatment by flow cytometry; format: organism-based; conditions: in vivo, time 7-12 day
HT-29 [35] = assay: Cytotoxicity against human HT-29 cells assessed as growth percent at 100 uM by WST-1 assay relative to control; format: functional; conditions: HT-29, read-out: Activity, time 48 hrs
MCF7 [36] = assay: Cytotoxicity against human MCF7 cells assessed as growth percent at 100 uM by WST-1 assay relative to control; format: functional; conditions: MCF7, read-out: Activity, time 48 hrs

C=CCc1ccc(OCC(O)CN2CCN(CCO)CC2)c(OC)c1 (centres undefined)
viability at 10 µM (HeLa [1]): 100% | Activity (Mus musculus [2]): 103% | viability at 10 µM (MCF7 [3]): 99% | viability at 100 µM (A2780 [4]): 85% | viability at 48 h, 100 µM [5]: 103% | MTD (A549 [6]): 0.2 mM | viability at 100 µM (A549 [7]): 105% | Activity [8]: 105% | viability at 100 µM (SAOS-2 [9]): 75% | viability at 10 µM (SAOS-2 [10]): 112% | viability at 48 h, 10 µM [11]: 94% | Activity [12]: Toxic | viability at 100 µM (MOLT-4 [13]): 52% | viability at 100 µM (Jurkat [14]): 83% | viability at 100 µM (PANC-1 [15]): 116% | viability at 100 µM (MOLT-4 [16]): 65% | viability at 100 µM (MCF7 [17]): 89% | viability at 10 µM (Jurkat [18]): 110% | Activity (Mus musculus [19]): 25.1 g | Activity (Mus musculus [20]): 27.3 g | MST (Mus musculus [21]): 12 days | Activity [22]: Non-Toxic | viability at 10 µM (A549 [23]): 91% | Activity [24]: Non-Toxic | viability at 10 µM (PANC-1 [25]): 101% | Activity [26]: 25.7 g | viability at 10 µM (MOLT-4 [27]): 104% | viability at 10 µM (A2780 [28]): 97% | viability at 100 µM (HeLa [29]): 99% | Activity [30]: 27 g | viability at 10 µM (HT-29 [31]): 109% | viability at 100 µM (HT-29 [32]): 102% | IC50 (A549 [33]): 1120 µM

Cc1ccccc1OCC(O)CN1CCN(CCO)CC1 (centres undefined)
viability at 10 µM (HeLa [1]): 102% | viability at 10 µM (MCF7 [3]): 103% | viability at 100 µM (A2780 [4]): 79% | viability at 48 h, 100 µM [5]: 104% | MTD (A549 [6]): 0.39 mM | viability at 100 µM (A549 [7]): 114% | Activity [8]: 104% | viability at 100 µM (SAOS-2 [9]): 84% | viability at 10 µM (SAOS-2 [10]): 103% | viability at 48 h, 10 µM [11]: 97% | viability at 100 µM (MOLT-4 [13]): 62% | viability at 100 µM (Jurkat [14]): 92% | viability at 100 µM (PANC-1 [15]): 116% | viability at 100 µM (MOLT-4 [16]): 86% | viability at 100 µM (MCF7 [17]): 95% | viability at 10 µM (Jurkat [18]): 106% | Activity (Mus musculus [19]): 27.3 g | Activity [34]: Toxic | MST (Mus musculus [21]): 7 days | Activity [22]: Non-Toxic | viability at 10 µM (A549 [23]): 95% | Activity [24]: Non-Toxic | viability at 10 µM (PANC-1 [25]): 102% | Activity [26]: 26.2 g | viability at 10 µM (MOLT-4 [27]): 104% | viability at 10 µM (A2780 [28]): 101% | viability at 100 µM (HeLa [29]): 96% | Activity [30]: 27.2 g | viability at 10 µM (HT-29 [31]): 98% | viability at 100 µM (HT-29 [32]): 151% | IC50 (A549 [33]): 3400 µM

OCCN1CCN(CC(O)COc2cccc3ccccc23)CC1 (centres undefined)
viability at 10 µM (HeLa [1]): 99% | viability at 10 µM (MCF7 [3]): 103% | viability at 100 µM (A2780 [4]): 77% | viability at 48 h, 100 µM [5]: 78% | MTD (A549 [6]): 0.07 mM | viability at 100 µM (A549 [7]): 107% | viability at 100 µM (SAOS-2 [9]): 97% | viability at 10 µM (SAOS-2 [10]): 97% | viability at 48 h, 10 µM [11]: 102% | viability at 100 µM (MOLT-4 [13]): 59% | viability at 100 µM (Jurkat [14]): 76% | viability at 100 µM (PANC-1 [15]): 101% | viability at 100 µM (MOLT-4 [16]): 83% | growth at 100 µM (HT-29 [35]): 53% | viability at 100 µM (MCF7 [17]): 64% | viability at 10 µM (Jurkat [18]): 96% | viability at 10 µM (A549 [23]): 98% | growth at 100 µM (MCF7 [36]): 64% | viability at 10 µM (PANC-1 [25]): 102% | viability at 10 µM (MOLT-4 [27]): 98% | viability at 10 µM (A2780 [28]): 97% | viability at 100 µM (HeLa [29]): 129% | viability at 10 µM (HT-29 [31]): 93% | viability at 100 µM (HT-29 [32]): 53% | IC50 (A549 [33]): 420 µM

From ChEMBL document CHEMBL4706495, “A novel class of small molecule inhibitors with radioprotective properties” (Eur J Med Chem, 2020)
